Measurements published in PubChem BioAssay AID623895 (Broad Institute, 2012).
Calls of active or inactive are those of the source.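 The calls were made as follows: active = compounds with an ATP-loss curve whose half-maximal dose stays within twice the top dose, in every run; inconclusive = mixed run calls, weak flat effects or poor fits; inactive = the rest, including opposite-direction effects.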

Assay: cytotoxicity in ldlA[mSR-BI] CHO cells, dose response, cytotoxicity control for SR-BI HDL uptake inhibitor project, cell-based, 24 h, ATP luminescence, dry powder, set 6 (AID 623895)
Conditions: ldlA[mSR-BI] CHO cells viability, ATP luminescence, 24 h; at 35 µM (top of the series)
Procedure, shortened: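 Assay system: ldlA[mSR-BI] cells | Quantity: 4,000 cells per well | Buffer or medium: Ham's F12 plus 10% FCS | Incubation: 24 h compound exposure at 37 °C, luminescence read 10 min after reagent | Dosing: 8 compound concentrations | Measure: Viability IC50 from dose-response fit | Technique: ATP luminescence (Cell Titer Glo)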

SMILES | activity change, negative = cytotoxicity
C[C@@H]1CN([C@H](C)CO)C(=O)c2cc(NC(=O)C3CCCCC3)ccc2O[C@H]1CN(C)S(=O)(=O)c1ccccc1Cl | -18.6% (inactive)
C[C@@H]1CN([C@H](C)CO)C(=O)c2cc(NC(=O)Cc3cn(C)c4ccccc34)ccc2O[C@H]1CN(C)CC1CCCCC1 | -22.1% (inactive)
C[C@@H]1CN([C@H](C)CO)C(=O)c2cc(NC(=O)Nc3cccc4ccccc34)ccc2O[C@H]1CN(C)S(=O)(=O)c1ccc(Cl)cc1 | -10.4% (inactive)
CCCNC(=O)N(C)C[C@@H]1Oc2cc(-c3cncnc3)ccc2S(=O)(=O)N([C@@H](C)CO)C[C@@H]1C | -5.43% (inactive)
C[C@H](CO)N1C[C@H](C)[C@H](CN(C)C)Oc2c(NS(C)(=O)=O)cccc2C1=O | 4.96% (inactive)
C[C@@H]1CN([C@H](C)CO)C(=O)c2cc(NC(=O)Cn3cnnn3)ccc2O[C@H]1CN(C)S(=O)(=O)c1ccc(Cl)cc1 | 10.5% (inactive)
C[C@@H]1CN([C@@H](C)CO)C(=O)Cc2cc(NC(=O)CCCN(C)C)ccc2O[C@H]1CN(C)Cc1ccncc1 | 0.314% (inactive)
O=C(C[C@H]1CC[C@H](NC(=O)CC2CC2)[C@@H](CO)O1)NCc1ccc(Cl)cc1 | -5.27% (inactive)
Cc1noc(C)c1NC(=O)N(C)C[C@@H]1Oc2ccc(NC(=O)Cc3cn(C)c4ccccc34)cc2C(=O)N([C@H](C)CO)C[C@H]1C | 10.5% (inactive)
C[C@@H]1CN([C@@H](C)CO)C(=O)Cc2cc(NS(=O)(=O)c3cn(C)cn3)ccc2O[C@@H]1CN(C)Cc1ccc(Cl)c(Cl)c1 | -6.37% (inactive)
C[C@@H]1CN([C@H](C)CO)C(=O)c2cc(NC(=O)C3CCCCC3)ccc2O[C@H]1CN(C)C(=O)c1ccc(Cl)cc1 | -24.6% (inactive)
C[C@@H]1CN([C@H](C)CO)C(=O)c2cc(NC(=O)Cc3cn(C)c4ccccc34)ccc2O[C@H]1CN(C)S(=O)(=O)c1cn(C)cn1 | -6.33% (inactive)
C[C@@H]1CN([C@H](C)CO)C(=O)c2cc(NS(=O)(=O)c3cccs3)ccc2O[C@H]1CN(C)S(=O)(=O)c1ccc(Cl)cc1 | 1.79% (inactive)
C[C@@H]1CN([C@H](C)CO)C(=O)c2cc(NC(=O)Cc3cn(C)c4ccccc34)ccc2O[C@H]1CN(C)C(=O)Nc1ccccc1 | -12.4% (inactive)
Cc1noc(C)c1NC(=O)Nc1ccc2c(c1)C(=O)N([C@H](C)CO)C[C@@H](C)[C@H](CN(C)S(=O)(=O)c1ccc(Cl)cc1)O2 | -7.8% (inactive)
C[C@@H]1CN([C@H](C)CO)C(=O)c2cc(NC(=O)Cc3cn(C)c4ccccc34)ccc2O[C@H]1CN(C)S(=O)(=O)c1cccs1 | -7.16% (inactive)
COc1ccc(S(=O)(=O)N(C)C[C@@H]2Oc3ccc(NC(=O)Cc4cn(C)c5ccccc45)cc3C(=O)N([C@H](C)CO)C[C@H]2C)cc1 | -20.3% (inactive)
C[C@@H]1CN([C@H](C)CO)C(=O)c2cc(NS(C)(=O)=O)ccc2O[C@H]1CN(C)S(=O)(=O)c1ccc(Cl)cc1 | -14.8% (inactive)
C[C@@H]1CN([C@H](C)CO)C(=O)c2cc(NC(=O)Cc3cn(C)c4ccccc34)ccc2O[C@H]1CN(C)S(C)(=O)=O | -4.79% (inactive)
C[C@@H]1CN([C@H](C)CO)C(=O)c2cc(NC(=O)Cc3cn(C)c4ccccc34)ccc2O[C@H]1CN(C)Cc1ccc2c(c1)OCO2 | -15% (inactive)
CNC[C@@H]1OCCCC[C@@H](C)Oc2ccc(NS(=O)(=O)c3ccc(Cl)cc3)cc2C(=O)N([C@H](C)CO)C[C@H]1C | -5.46% (inactive)

SMILES | activity change, negative = cytotoxicity
C[C@@H]1CN([C@H](C)CO)C(=O)c2cc(NC(=O)Cc3cn(C)c4ccccc34)ccc2O[C@H]1CN(C)C(=O)Nc1ccc(C(F)(F)F)cc1 | -31.9% (inactive)
Cc1noc(C)c1S(=O)(=O)N(C)C[C@H]1Oc2c(NC(=O)c3nc4ccccc4s3)cccc2C(=O)N([C@H](C)CO)C[C@H]1C | -8.36% (inactive)
Cc1noc(C)c1S(=O)(=O)Nc1ccc2c(c1)C(=O)N([C@H](C)CO)C[C@@H](C)[C@H](CN(C)S(=O)(=O)c1ccc(Cl)cc1)O2 | -15.6% (inactive)
C[C@@H]1CN([C@H](C)CO)C(=O)c2cc(NC(=O)Cc3cn(C)c4ccccc34)ccc2O[C@H]1CN(C)S(=O)(=O)c1ccccc1 | -5.11% (inactive)
CC(=O)Nc1ccc(Cl)c(C(=O)Nc2ccc(N3CCN(C(=O)OC(C)(C)C)CC3)cc2)c1 | -29.2% (inactive)
C[C@@H]1CN([C@H](C)CO)C(=O)c2cc(NC(=O)Cc3cn(C)c4ccccc34)ccc2O[C@H]1CN(C)Cc1ccc(C(=O)Nc2ccccc2N)cc1 | -12.9% (inactive)
C[C@@H]1CN([C@H](C)CO)C(=O)c2cc(NC(=O)C3CC3)ccc2O[C@H]1CN(C)S(=O)(=O)c1ccc(Cl)cc1 | -13% (inactive)
C[C@@H]1CN([C@H](C)CO)C(=O)c2cc(NC(=O)Cc3cn(C)c4ccccc34)ccc2O[C@H]1CN(C)C(=O)Nc1ccc(F)cc1 | -16.3% (inactive)
C[C@@H]1CN([C@@H](C)CO)C(=O)c2cc(NC(=O)Cc3cn(C)c4ccccc34)ccc2O[C@H]1CN(C)S(=O)(=O)c1ccc(Cl)cc1 | -25.3% (inactive)
Cc1ccc(OCc2cc(C(=O)N3CCCC(O)C3)no2)cn1 (stereo unspecified) | -19.7% (inactive)
COc1ccc2c(c1)CC(C1(O)C(=O)N(C)c3ccccc31)C2=O (stereo unspecified) | -9.47% (inactive)
Cc1ccc(S(=O)(=O)N(C)C[C@@H]2Oc3ccc(NC(=O)Cc4cn(C)c5ccccc45)cc3C(=O)N([C@H](C)CO)C[C@H]2C)cc1 | -12.8% (inactive)
C[C@@H]1CN([C@H](C)CO)C(=O)c2cc(NC(=O)Cc3cn(C)c4ccccc34)ccc2O[C@H]1CN(C)Cc1ccccc1 | -31.2% (inactive)
C[C@@H]1CN([C@H](C)CO)C(=O)c2cc(NS(=O)(=O)c3cn(C)cn3)ccc2O[C@H]1CN(C)S(=O)(=O)c1ccc(Cl)cc1 | 1.24% (inactive)
C[C@@H]1CN([C@H](C)CO)C(=O)c2cc(NC(=O)Cc3cn(C)c4ccccc34)ccc2O[C@H]1CN(C)C | 6.87% (inactive)
COc1ccc(S(=O)(=O)Nc2ccc3c(c2)C(=O)N([C@H](C)CO)C[C@@H](C)[C@H](CN(C)S(=O)(=O)c2ccc(Cl)cc2)O3)cc1 | -22.9% (inactive)
C[C@@H]1CN([C@H](C)CO)C(=O)c2cc(NC(=O)Cc3cn(C)c4ccccc34)ccc2O[C@H]1CN(C)Cc1ccncc1 | -16.9% (inactive)
C[C@@H]1CN([C@H](C)CO)C(=O)c2cc(NC(=O)Nc3ccccc3)ccc2O[C@H]1CN(C)S(=O)(=O)c1ccc(Cl)cc1 | -34.8% (inactive)
C[C@@H]1CN([C@H](C)CO)C(=O)c2cc(NS(=O)(=O)c3ccccc3)ccc2O[C@H]1CN(C)S(=O)(=O)c1ccc(Cl)cc1 | -8.14% (inactive)
C[C@@H]1CN([C@H](C)CO)C(=O)c2cc(NC(=O)Cc3cn(C)c4ccccc34)ccc2O[C@H]1CN(C)C(=O)Nc1ccc2c(c1)OCO2 | 7.49% (inactive)
